Laboratory results published in ChEMBL document CHEMBL2375318, “Design, synthesis and antimicrobial activity of novel benzothiazole analogs” (Eur J Med Chem, 2013).
Converted amounts (≈) assume the structure as drawn.

What was measured:
Candida albicans [1] = assay: Antifungal activity against Candida albicans ATCC 90028 after 18 to 24 hrs by micro-dilution metho; format: functional
Outline: (§1)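 Broth micro-dilution MIC, fungi. Fresh broth cultures were made in normal saline. Compounds were serially diluted in microtiter plates across 8 concentrations, 100 down to 0.78. Standardized inoculum was 1–2 × 10^7 cfu/ml. Medium was Sabouraud dextrose pH 7.3 ± 0.2. Plates were incubated aerobically at 37 °C for 18–24 h. MIC is the lowest concentration with no visible growth or turbidity versus control. Fluconazole was the reference.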

Klebsiella pneumoniae = assay: Antimicrobial activity against Klebsiella pneumoniae clinical isolate after 18 to 24 hrs by micro-dilution method; format: functional
Candida tropicalis = assay: Antifungal activity against Candida tropicalis ATCC 750 after 18 to 24 hrs by micro-dilution method; format: functional; outline: as §1
Pseudomonas aeruginosa = assay: Antimicrobial activity against Pseudomonas aeruginosa ATCC 27893 after 18 to 24 hrs by micro-dilution method; format: functional
Staphylococcus aureus = assay: Antimicrobial activity against Staphylococcus aureus ATCC 25323 after 18 to 24 hrs by micro-dilution method; format: functional
Pichia kudriavzevii = assay: Antifungal activity against Candida krusei ATCC 6258 after 18 to 24 hrs by micro-dilution method; format: functional; outline: as §1
Escherichia coli = assay: Antimicrobial activity against Escherichia coli ATCC 35218 after 18 to 24 hrs by micro-dilution method; format: functional
[2] = Cytotoxicity against human RBC assessed as hemolytic activity at 100 uM after 1 hr by spectophotometry; format: cell-based, Erythrocyte; details: red blood cells (RBC), read-out: Activity
Outline: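 Hemolysis, fresh human blood. RBCs were washed three times in PBS (spun 3000 rpm, 7 min, room temperature) and adjusted to 5×10^8 cells/ml. Cell suspension was added to buffer holding 100 μM compound in 1% v/v DMSO/PBS. Controls were 1% DMSO/PBS and sterile water. Samples were shaken at 37 °C for 1 h, spun at 1300 rpm for 5 min, and supernatant absorbance read at 540 nm.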

Candida albicans [3] = assay: Antifungal activity against Candida albicans clinical isolate after 18 to 24 hrs by micro-dilution method; format: functional; outline: as §1
Aspergillus niger = assay: Antimicrobial activity against Aspergillus niger clinical isolate after 18 to 24 hrs by micro-dilution method; format: functional; outline: as §1
Salmonella typhi = assay: Antimicrobial activity against Salmonella typhi MTCC 3216 after 18 to 24 hrs by micro-dilution method; format: functional, Salmonella enterica subsp. enterica serovar Typhi; details: Salmonella enterica
Outline: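 Broth microdilution with twofold serial dilutions from 100 down to 0.78, eight concentrations. Fresh cultures were made up in normal saline, and 0.1 ml of standardized inoculum (1–2 × 10^7 cfu/ml) was added per well. Plates were incubated aerobically at 37 °C for 18–24 h on Mueller-Hinton agar/Luria broth. MIC was the lowest concentration with no visible turbidity compared with the control.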

Aspergillus fumigatus = assay: Antimicrobial activity against Aspergillus fumigatus clinical isolate after 18 to 24 hrs by micro-dilution method; format: functional; outline: as §1
Cryptococcus neoformans = assay: Antifungal activity against Cryptococcus neoformans clinical isolate after 18 to 24 hrs by micro-dilution method; format: functional; outline: as §1
Shigella boydii = assay: Antimicrobial activity against Shigella boydii clinical isolate after 18 to 24 hrs by micro-dilution method; format: functional
Enterococcus faecalis = assay: Antimicrobial activity against Enterococcus faecalis clinical isolate after 18 to 24 hrs by micro-dilution method; format: functional

Structure (SMILES) | MIC (Candida albicans [1]) [µg/mL] | MIC (Klebsiella pneumoniae) [µg/mL] | MIC (Candida tropicalis) [µg/mL] | MIC (Pseudomonas aeruginosa) [µg/mL] | MIC (Staphylococcus aureus) [µg/mL] | MIC (Pichia kudriavzevii) [µg/mL] | MIC (Escherichia coli) [µg/mL] | hemolysis at 1 h, 100 µM [2] [%] | MIC (Candida albicans [3]) [µg/mL] | MIC (Aspergillus niger) [µg/mL] | MIC (Salmonella typhi) [µg/mL] | MIC (Aspergillus fumigatus) [µg/mL] | MIC (Cryptococcus neoformans) [µg/mL] | MIC (Shigella boydii) [µg/mL] | MIC (Enterococcus faecalis) [µg/mL]
FC(F)(F)Oc1ccc(-n2cc(CN(Cc3cn(-c4ccc(OC(F)(F)F)cc4)nn3)c3nc4ccccc4s3)nn2)cc1 | 3.12 (≈ 4.93 µM) | 12.5 (≈ 19.8 µM) | 12.5 (≈ 19.8 µM) | 25 (≈ 39.5 µM) | 12.5 (≈ 19.8 µM) | 12.5 (≈ 19.8 µM) | 25 (≈ 39.5 µM) | 9.12 | 12.5 (≈ 19.8 µM) | 12.5 (≈ 19.8 µM) | > 100 | 25 (≈ 39.5 µM) | 3.12 (≈ 4.93 µM) | 100 (≈ 158 µM) | 12.5 (≈ 19.8 µM)
Fc1ccccc1-n1cc(CN(Cc2cn(-c3ccccc3F)nn2)c2nc3ccccc3s2)nn1 | > 100 | > 100 | > 100 | > 100 | > 100 | > 100 | > 100 | 26.5 | > 100 | > 100 | > 100 | > 100 | > 100 | > 100 | > 100
Fc1ccc(-n2cc(CN(Cc3cn(-c4ccc(F)cc4Cl)nn3)c3nc4ccccc4s3)nn2)c(Cl)c1 | 50 (≈ 87.8 µM) | 100 (≈ 176 µM) | 6.25 (≈ 11 µM) | 6.25 (≈ 11 µM) | 50 (≈ 87.8 µM) | 6.25 (≈ 11 µM) | 3.12 (≈ 5.48 µM) | 12.3 | 6.25 (≈ 11 µM) | 25 (≈ 43.9 µM) | 6.25 (≈ 11 µM) | 6.25 (≈ 11 µM) | 1.56 (≈ 2.74 µM) | 100 (≈ 176 µM) | 6.25 (≈ 11 µM)
CCCCCc1ccc(-n2cc(CN(Cc3cn(-c4ccc(CCCCC)cc4)nn3)c3nc4ccccc4s3)nn2)cc1 | > 100 | > 100 | 12.5 (≈ 20.7 µM) | > 100 | > 100 | > 100 | > 100 | 3.28 | > 100 | > 100 | > 100 | > 100 | > 100 | > 100 | > 100
Fc1ccc(-n2cc(CN(Cc3cn(-c4ccc(F)c(Cl)c4)nn3)c3nc4ccccc4s3)nn2)cc1Cl | 6.25 (≈ 11 µM) | 50 (≈ 87.8 µM) | 12.5 (≈ 22 µM) | 3.12 (≈ 5.48 µM) | 6.25 (≈ 11 µM) | 3.12 (≈ 5.48 µM) | 25 (≈ 43.9 µM) | 5.32 | 25 (≈ 43.9 µM) | 6.25 (≈ 11 µM) | 6.25 (≈ 11 µM) | 25 (≈ 43.9 µM) | 1.56 (≈ 2.74 µM) | 100 (≈ 176 µM) | 3.12 (≈ 5.48 µM)
Cc1cc(F)ccc1-n1cc(CN(Cc2cn(-c3ccc(F)cc3C)nn2)c2nc3ccccc3s2)nn1 | > 100 | > 100 | > 100 | > 100 | > 100 | > 100 | 50 (≈ 94.6 µM) | 29.8 | > 100 | > 100 | > 100 | > 100 | > 100 | > 100 | > 100
Clc1cccc(-n2cc(CN(Cc3cn(-c4cccc(Cl)c4Cl)nn3)c3nc4ccccc4s3)nn2)c1Cl | > 100 | > 100 | > 100 | > 100 | 50 (≈ 83 µM) | > 100 | > 100 | 37.7 | 25 (≈ 41.5 µM) | > 100 | 100 (≈ 166 µM) | > 100 | 3.12 (≈ 5.18 µM) | > 100 | > 100
Brc1ccc(-n2cc(CN(Cc3cn(-c4ccc(Br)cc4)nn3)c3nc4ccccc4s3)nn2)cc1 | 6.25 (≈ 10 µM) | > 100 | 6.25 (≈ 10 µM) | > 100 | > 100 | 6.25 (≈ 10 µM) | > 100 | 12.4 | 12.5 (≈ 20.1 µM) | 3.12 (≈ 5.01 µM) | > 100 | 3.12 (≈ 5.01 µM) | 1.56 (≈ 2.51 µM) | > 100 | > 100
Fc1ccc(-n2cc(CN(Cc3cn(-c4ccc(F)cc4F)nn3)c3nc4ccccc4s3)nn2)c(F)c1 | > 100 | 3.12 (≈ 5.82 µM) | > 100 | 3.12 (≈ 5.82 µM) | 3.12 (≈ 5.82 µM) | > 100 | 3.12 (≈ 5.82 µM) | 2.47 | > 100 | > 100 | 3.12 (≈ 5.82 µM) | > 100 | > 100 | 100 (≈ 186 µM) | 3.12 (≈ 5.82 µM)
c1ccc2c(-n3cc(CN(Cc4cn(-c5cccc6ccccc56)nn4)c4nc5ccccc5s4)nn3)cccc2c1 | > 100 | > 100 | > 100 | > 100 | > 100 | > 100 | > 100 | 34 | > 100 | > 100 | > 100 | > 100 | > 100 | > 100 | > 100
Cc1cc(C)cc(-n2cc(CN(Cc3cn(-c4cc(C)cc(C)c4)nn3)c3nc4ccccc4s3)nn2)c1 | 3.12 (≈ 5.99 µM) | > 100 | 12.5 (≈ 24 µM) | > 100 | 100 (≈ 192 µM) | > 100 | 100 (≈ 192 µM) | 7.42 | 12.5 (≈ 24 µM) | 12.5 (≈ 24 µM) | 100 (≈ 192 µM) | 12.5 (≈ 24 µM) | 3.12 (≈ 5.99 µM) | 100 (≈ 192 µM) | > 100
Clc1ccc(-n2cc(CN(Cc3cn(-c4ccc(Cl)cc4Cl)nn3)c3nc4ccccc4s3)nn2)c(Cl)c1 | 6.25 (≈ 10.4 µM) | > 100 | 12.5 (≈ 20.8 µM) | > 100 | 50 (≈ 83 µM) | 6.25 (≈ 10.4 µM) | 50 (≈ 83 µM) | 4.54 | 12.5 (≈ 20.8 µM) | 1.56 (≈ 2.59 µM) | > 100 | 1.56 (≈ 2.59 µM) | 3.12 (≈ 5.18 µM) | > 100 | 50 (≈ 83 µM)
COc1cc(-n2cc(CN(Cc3cn(-c4cc(OC)c(OC)c(OC)c4)nn3)c3nc4ccccc4s3)nn2)cc(OC)c1OC | > 100 | > 100 | > 100 | > 100 | > 100 | 6.25 (≈ 9.69 µM) | > 100 | 36.6 | > 100 | > 100 | > 100 | > 100 | > 100 | > 100 | > 100
COc1cccc(-n2cc(CN(Cc3cn(-c4cccc(OC)c4)nn3)c3nc4ccccc4s3)nn2)c1 | 6.25 (≈ 11.9 µM) | > 100 | 12.5 (≈ 23.8 µM) | > 100 | 100 (≈ 191 µM) | 6.25 (≈ 11.9 µM) | 50 (≈ 95.3 µM) | 7.54 | 25 (≈ 47.7 µM) | 3.12 (≈ 5.95 µM) | > 100 | 3.12 (≈ 5.95 µM) | 1.56 (≈ 2.97 µM) | > 100 | > 100
OC(Cn1cncn1)(Cn1cncn1)c1ccc(F)cc1F [FLUCONAZOLE] | 1.56 (≈ 5.09 µM) | – | 1.56 (≈ 5.09 µM) | – | – | 1.56 (≈ 5.09 µM) | – | – | 3.12 (≈ 10.2 µM) | 1.56 (≈ 5.09 µM) | – | 1.56 (≈ 5.09 µM) | 0.78 (≈ 2.55 µM) | – | –
O=C(O)c1cn(C2CC2)c2cc(N3CCNCC3)c(F)cc2c1=O [CIPROFLOXACIN] | – | – | – | 3.12 (≈ 9.42 µM) | – | – | – | – | – | – | – | – | – | – | –
